Tests used:
[1] = target: T1, Epidermal growth factor receptor (Homo sapiens, UniProt P00533, C797S/L858R/T790M); assay: Inhibition of N-terminal His6-tagged human EGFR L858R/T790M/C797S mutant expressed in Sf9 cells assessed as decrease in substrate phosphorylation incubated for 45 mins using Srctide as substrate in presence of 1mM of ATP by microplate reader analysis
Procedure, shortened: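 Compound in DMSO was preincubated 0, 20 or 60 min with 250 pg/µL EGFR_TM (residues 694-1022) in 20 mM HEPES pH 7.4, 5 mM MgCl2, 1 mM MnCl2, 0.003% Brij-35, 0.004% Tween-20, 2 mM DTT. […] EDTA stop; phosphorylation read by mobility-shift chip, ex 488/em 530 nm.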

[2] = target: T1, Epidermal growth factor receptor; assay: Inhibition of N-terminal His6-tagged human EGFR L858R/T790M/C797S mutant expressed in Sf9 cells assessed as decrease in substrate phosphorylation incubated for 45 mins using Srctide as substrate in presence of 5uM of ATP by microplate reader analysis
[3] = target: MAP kinase-interacting serine/threonine-protein kinase 1 (Homo sapiens) (UniProt Q9BUB5); assay: Inhibition of human MNK1 assessed as decrease in substrate phosphorylation using 5FAM-KKKVSRSGLYRSPSMPENLNRPR-COOH as substrate preincubated for 15 mins followed by substrate addition in presence of 1mM of ATP and measured after 45 mins by microplate reader analysis; settings: time 60.0 min
Chain of MAP kinase-interacting serine/threonine-protein kinase 1 (Homo sapiens) (Q9BUB5 whole entry, looked up): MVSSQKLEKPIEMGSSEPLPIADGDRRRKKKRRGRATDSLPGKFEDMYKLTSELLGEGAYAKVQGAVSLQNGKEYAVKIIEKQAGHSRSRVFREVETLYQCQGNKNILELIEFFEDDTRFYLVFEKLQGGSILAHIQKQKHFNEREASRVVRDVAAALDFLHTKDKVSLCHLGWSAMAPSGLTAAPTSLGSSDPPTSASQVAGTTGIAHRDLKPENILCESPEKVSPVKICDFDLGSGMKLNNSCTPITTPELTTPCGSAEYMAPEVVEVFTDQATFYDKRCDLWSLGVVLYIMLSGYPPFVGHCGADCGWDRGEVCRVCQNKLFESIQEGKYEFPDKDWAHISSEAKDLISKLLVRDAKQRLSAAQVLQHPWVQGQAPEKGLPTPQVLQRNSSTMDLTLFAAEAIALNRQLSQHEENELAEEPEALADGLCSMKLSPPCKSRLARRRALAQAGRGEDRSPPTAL
Procedure, shortened: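 MNK1 at 440 ng/mL was preincubated 15 min with 1 µM compound in 100 mM HEPES pH 7.4, 0.003% Brij-35, 0.004% Tween-20, 1 mM DTT. Then 1 mM ATP, 1.5 µM FL-Peptide 10 and 10 mM MgCl2 were added for 45 min. Mobility-shift read.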

[4] = system: Epidermal growth factor receptor (Homo sapiens), P00533 [L858R,T790M]; assay: Inhibition of human EGFR T790M/L858R mutant assessed as decrease in substrate phosphorylation using Srctide as substrate preincubated for 15 mins followed by substrate addition in presence of 1mM of ATP and measured after 45 mins by microplate reader analysis; settings: time 60.0 min
Chain of Epidermal growth factor receptor (Homo sapiens), P00533 [L858R,T790M] (P00533 whole entry T790M/L858R, looked up): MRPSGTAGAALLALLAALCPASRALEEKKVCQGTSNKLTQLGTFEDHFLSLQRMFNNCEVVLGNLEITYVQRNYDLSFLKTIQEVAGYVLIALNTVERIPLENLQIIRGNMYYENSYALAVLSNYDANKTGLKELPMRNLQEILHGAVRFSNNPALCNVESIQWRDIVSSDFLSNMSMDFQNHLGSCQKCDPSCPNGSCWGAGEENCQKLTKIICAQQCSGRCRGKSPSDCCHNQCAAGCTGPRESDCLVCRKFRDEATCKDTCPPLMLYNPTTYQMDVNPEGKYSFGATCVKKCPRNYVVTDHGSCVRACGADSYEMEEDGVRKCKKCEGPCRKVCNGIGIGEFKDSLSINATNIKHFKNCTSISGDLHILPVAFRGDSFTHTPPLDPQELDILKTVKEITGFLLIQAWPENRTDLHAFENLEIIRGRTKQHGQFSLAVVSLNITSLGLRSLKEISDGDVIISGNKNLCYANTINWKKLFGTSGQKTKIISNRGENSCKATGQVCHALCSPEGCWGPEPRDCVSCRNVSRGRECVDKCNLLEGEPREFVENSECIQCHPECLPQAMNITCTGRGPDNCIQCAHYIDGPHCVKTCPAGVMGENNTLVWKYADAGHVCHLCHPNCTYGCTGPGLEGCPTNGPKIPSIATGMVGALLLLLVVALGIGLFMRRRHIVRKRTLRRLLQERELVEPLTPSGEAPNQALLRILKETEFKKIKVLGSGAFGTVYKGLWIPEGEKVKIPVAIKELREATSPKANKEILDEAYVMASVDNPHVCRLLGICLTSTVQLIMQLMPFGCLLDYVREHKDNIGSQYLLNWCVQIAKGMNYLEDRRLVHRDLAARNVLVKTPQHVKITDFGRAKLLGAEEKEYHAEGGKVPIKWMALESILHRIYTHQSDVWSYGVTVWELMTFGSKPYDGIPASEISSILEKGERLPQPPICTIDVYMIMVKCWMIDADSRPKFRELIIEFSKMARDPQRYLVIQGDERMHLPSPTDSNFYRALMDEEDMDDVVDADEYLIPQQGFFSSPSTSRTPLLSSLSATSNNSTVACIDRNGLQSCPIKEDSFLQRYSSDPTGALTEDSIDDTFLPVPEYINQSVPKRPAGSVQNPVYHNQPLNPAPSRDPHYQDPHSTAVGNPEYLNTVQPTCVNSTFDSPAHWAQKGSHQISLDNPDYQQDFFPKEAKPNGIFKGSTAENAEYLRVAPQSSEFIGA
Procedure, shortened: (§1)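 Panel format: compound at 1 µM final was preincubated 15 min with kinase in 20 mM HEPES pH 7.4, 5 mM MgCl2, 1 mM MnCl2, 0.003% Brij-35, 0.004% Tween-20, 2 mM DTT. ATP (1 mM) and Srctide (1.5 µM) were then added for 45 min. EDTA stop; mobility-shift read, ex 488/em 530 nm.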

[5] = system: Epidermal growth factor receptor (Homo sapiens), P00533 [UNDEFINED MUTATION]; assay: Inhibition of human EGFR d746-750/T790M/C797S mutant assessed as decrease in substrate phosphorylation using Srctide as substrate preincubated for 15 mins followed by substrate addition in presence of 1mM of ATP and measured after 45 mins by microplate reader analysis; settings: time 60.0 min
Chain of Epidermal growth factor receptor (Homo sapiens), P00533 [UNDEFINED MUTATION] (P00533 whole entry, looked up, stated change not applied): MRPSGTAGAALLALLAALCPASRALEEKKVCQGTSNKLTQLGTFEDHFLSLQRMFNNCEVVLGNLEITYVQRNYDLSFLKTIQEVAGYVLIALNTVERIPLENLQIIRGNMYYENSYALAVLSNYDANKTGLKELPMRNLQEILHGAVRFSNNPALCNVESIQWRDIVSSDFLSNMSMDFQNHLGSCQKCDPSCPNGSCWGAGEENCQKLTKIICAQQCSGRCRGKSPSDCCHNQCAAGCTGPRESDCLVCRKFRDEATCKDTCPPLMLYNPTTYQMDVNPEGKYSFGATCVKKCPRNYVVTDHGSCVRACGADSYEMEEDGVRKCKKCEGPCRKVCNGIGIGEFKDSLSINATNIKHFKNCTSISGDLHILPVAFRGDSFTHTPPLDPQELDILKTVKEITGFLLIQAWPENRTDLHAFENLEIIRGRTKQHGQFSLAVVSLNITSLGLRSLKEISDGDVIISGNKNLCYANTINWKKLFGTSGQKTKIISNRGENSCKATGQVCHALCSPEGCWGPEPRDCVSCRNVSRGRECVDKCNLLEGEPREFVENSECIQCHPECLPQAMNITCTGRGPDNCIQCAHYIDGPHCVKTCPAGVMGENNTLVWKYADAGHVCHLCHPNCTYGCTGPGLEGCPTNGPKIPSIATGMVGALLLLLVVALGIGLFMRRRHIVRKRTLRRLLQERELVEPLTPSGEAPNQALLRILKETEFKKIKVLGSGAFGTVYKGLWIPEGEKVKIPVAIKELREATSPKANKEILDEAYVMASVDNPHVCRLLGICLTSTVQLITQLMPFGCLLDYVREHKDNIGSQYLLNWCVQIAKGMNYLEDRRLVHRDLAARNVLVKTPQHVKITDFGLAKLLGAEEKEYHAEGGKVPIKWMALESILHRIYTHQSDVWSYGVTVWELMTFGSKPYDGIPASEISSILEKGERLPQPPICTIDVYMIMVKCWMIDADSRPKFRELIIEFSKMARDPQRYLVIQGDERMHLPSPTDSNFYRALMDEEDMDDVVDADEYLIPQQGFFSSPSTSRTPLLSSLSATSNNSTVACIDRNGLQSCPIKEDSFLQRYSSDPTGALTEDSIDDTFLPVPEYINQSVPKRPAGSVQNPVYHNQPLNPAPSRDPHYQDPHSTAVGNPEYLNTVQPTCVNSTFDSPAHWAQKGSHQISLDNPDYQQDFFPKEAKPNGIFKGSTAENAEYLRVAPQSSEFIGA
Procedure, shortened: (§2)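 Compound at 1 µM final, 15 min preincubation with mutant EGFR in mutant-EGFR buffer (5 mM MgCl2, 1 mM MnCl2) at 200 ng/mL for T790M/C797S/L858R, 180 ng/mL for d746-750/T790M, and 350 ng/mL for d746-750/T790M/C797S. Then 1 mM ATP plus 1.5 µM Srctide for 45 min. Mobility-shift read.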

[6] = target: T1, Epidermal growth factor receptor; assay: Inhibition of N-terminal His6-tagged human EGFR L858R/T790M/C797S mutant expressed in Sf9 cells assessed as decrease in substrate phosphorylation using Ulight-JAK1 peptide as substrate incubated for 1.5 hrs in presence of ATP by TR-FRET based LANCE Ultra kinase assay
Procedure, shortened: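 LANCE Ultra TR-FRET assay with 0.25 nM EGFR_TM, 1 µM ATP, 50 nM ULight-JAK1 peptide, 50 mM HEPES pH 7.5, 10 mM MgCl2, 5 mM MnCl2, 1 mM DTT, 0.015% Brij35, 5% DMSO, 1.5 h at 23°C. EDTA stop, Eu-anti-pTyr PT66, 1 h. Signal is the 665/620 nm ratio, normalised to no-protein controls. IC50 from a four-parameter fit, otherwise % inhibition at the top concentration.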

[7] = system: Epidermal growth factor receptor (Homo sapiens), P00533 [L858R,T790M,C797S]; assay: Inhibition of human EGFR T790M/C797S/L858R mutant assessed as decrease in substrate phosphorylation using Srctide as substrate preincubated for 15 mins followed by substrate addition in presence of 1mM of ATP and measured after 45 mins by microplate reader analysis; settings: time 60.0 min; procedure, shortened: as §2
[8] = system: Epidermal growth factor receptor (Homo sapiens), P00533 [UNDEFINED MUTATION]; assay: Inhibition of human EGFR d746-750 mutant assessed as decrease in substrate phosphorylation using Srctide as substrate preincubated for 15 mins followed by substrate addition in presence of 1mM of ATP and measured after 45 mins by microplate reader analysis; settings: time 60.0 min; procedure, shortened: as §1
[9] = system: Epidermal growth factor receptor (Homo sapiens), P00533 [UNDEFINED MUTATION]; assay: Inhibition of human EGFR d746-750/T790M mutant assessed as decrease in substrate phosphorylation using Srctide as substrate preincubated for 15 mins followed by substrate addition in presence of 1mM of ATP and measured after 45 mins by microplate reader analysis; settings: time 60.0 min; procedure, shortened: as §2

T1 sequence (P00533 25-1210 T790M/C797S/L858R limits assumed): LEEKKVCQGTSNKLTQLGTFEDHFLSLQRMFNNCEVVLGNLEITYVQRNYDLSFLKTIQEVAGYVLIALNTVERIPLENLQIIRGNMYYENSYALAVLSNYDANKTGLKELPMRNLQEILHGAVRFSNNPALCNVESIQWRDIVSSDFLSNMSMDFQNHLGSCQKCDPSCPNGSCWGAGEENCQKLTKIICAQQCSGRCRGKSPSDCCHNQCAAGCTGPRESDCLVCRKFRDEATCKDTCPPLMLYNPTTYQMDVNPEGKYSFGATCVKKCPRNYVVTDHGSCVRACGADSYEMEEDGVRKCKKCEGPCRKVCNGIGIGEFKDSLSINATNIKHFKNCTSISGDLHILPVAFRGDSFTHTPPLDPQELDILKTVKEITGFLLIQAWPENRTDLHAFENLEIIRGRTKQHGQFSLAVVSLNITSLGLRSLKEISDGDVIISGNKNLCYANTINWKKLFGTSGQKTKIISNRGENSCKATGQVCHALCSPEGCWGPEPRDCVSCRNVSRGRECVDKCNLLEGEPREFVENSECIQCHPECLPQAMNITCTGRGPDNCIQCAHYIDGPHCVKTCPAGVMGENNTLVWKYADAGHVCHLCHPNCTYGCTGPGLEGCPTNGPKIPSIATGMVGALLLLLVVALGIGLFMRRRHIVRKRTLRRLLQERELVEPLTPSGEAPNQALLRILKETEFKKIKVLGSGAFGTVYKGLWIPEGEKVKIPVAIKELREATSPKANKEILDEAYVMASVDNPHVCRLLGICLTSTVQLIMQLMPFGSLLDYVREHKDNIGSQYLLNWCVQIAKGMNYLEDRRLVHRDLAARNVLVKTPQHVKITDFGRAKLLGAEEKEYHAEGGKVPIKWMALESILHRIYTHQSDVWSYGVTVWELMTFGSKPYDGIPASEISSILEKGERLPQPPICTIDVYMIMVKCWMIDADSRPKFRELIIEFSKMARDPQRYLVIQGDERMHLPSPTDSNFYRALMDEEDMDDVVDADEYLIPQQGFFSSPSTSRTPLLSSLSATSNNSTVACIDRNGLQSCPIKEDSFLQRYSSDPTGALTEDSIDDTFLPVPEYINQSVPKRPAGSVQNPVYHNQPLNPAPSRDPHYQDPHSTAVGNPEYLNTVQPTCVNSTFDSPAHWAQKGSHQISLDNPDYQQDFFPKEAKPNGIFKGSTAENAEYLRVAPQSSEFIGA

- IC50 [1]: 1.3 µM
- IC50 [2]: 0.599 µM
- inhibition [3]: 26.5%
- inhibition [4]: > 80%
- inhibition [5]: > 80%
- IC50 [6]: 0.9 µM
- inhibition [7]: > 80%
- inhibition [8]: > 80%
- inhibition [9]: > 80%
Compound: C=CC(=O)Nc1cc(-c2cn(C)c3ccccc23)ncn1

Reference: ChEMBL document CHEMBL5329221, “A covalent fragment-based strategy targeting a novel cysteine to inhibit activity of mutant EGFR kinase” (RSC Med Chem, 2023)
